Activity calls are given as the source filed them. The rule behind the calls is not given here.
Columns and labels:
[1] = target: T1, General transcription and DNA repair factor IIH helicase/translocase subunit XPB (Homo sapiens, UniProt P19447); experiment: Inhibition of […] ATPase activity in human HeLa cell nuclear extracts; format: cell-based
T1 sequence (P19447 whole entry): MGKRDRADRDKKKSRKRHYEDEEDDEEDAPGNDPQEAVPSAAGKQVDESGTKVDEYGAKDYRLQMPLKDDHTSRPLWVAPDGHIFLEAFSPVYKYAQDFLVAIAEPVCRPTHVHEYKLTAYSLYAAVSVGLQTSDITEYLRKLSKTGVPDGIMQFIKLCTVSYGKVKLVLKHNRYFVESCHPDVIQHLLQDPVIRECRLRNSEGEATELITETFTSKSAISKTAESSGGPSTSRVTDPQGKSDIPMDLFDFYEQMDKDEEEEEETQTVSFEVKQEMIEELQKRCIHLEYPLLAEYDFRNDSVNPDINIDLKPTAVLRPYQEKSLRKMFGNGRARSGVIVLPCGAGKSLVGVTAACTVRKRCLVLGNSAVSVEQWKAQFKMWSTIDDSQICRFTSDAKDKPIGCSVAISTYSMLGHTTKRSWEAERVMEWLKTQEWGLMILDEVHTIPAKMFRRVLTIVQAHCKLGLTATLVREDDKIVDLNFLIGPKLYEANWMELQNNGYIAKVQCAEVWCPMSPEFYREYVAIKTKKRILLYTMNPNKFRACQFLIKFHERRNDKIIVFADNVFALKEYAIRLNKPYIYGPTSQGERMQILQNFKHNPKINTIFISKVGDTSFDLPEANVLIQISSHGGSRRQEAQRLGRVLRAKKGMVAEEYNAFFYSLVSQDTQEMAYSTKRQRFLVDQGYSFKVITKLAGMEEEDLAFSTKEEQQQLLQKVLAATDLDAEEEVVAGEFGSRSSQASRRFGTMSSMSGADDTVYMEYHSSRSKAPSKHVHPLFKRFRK

HepG2 [2] = experiment: Cytotoxicity against human HepG2 cells after 48 hrs by XTT assay; format: functional, cell-based; conditions: HepG2, 48 h
Hepatocyte = experiment: Cytotoxicity against primary hepatocytes (unknown origin) after 48 hrs by XTT assay; format: cell-based
HepG2 [3] = experiment: Antitumor activity against human HepG2 cells xenografted in Balb/c nude mouse assessed as reduction in tumor growth at 0.2 mg/kg, ip administered once daily for 15 days; format: functional, organism-based
How it was run: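 HepG2 cells were inoculated into nude mice, and daily ip dosing began one week later and ran for two weeks. Tumour volume was followed over the treatment, and tumours were weighed and imaged at the end. n = 8 mice/group; Student's t test was used against the control.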

[4] = Hepatotoxicity in Balb/c nude mouse xenografted with human HepG2 cells assessed as effect on serum ALT levels at 0.2 mg/kg, ip administered once daily for 15 days; format: toxicity, organism-based; conditions: in vivo, 360 h
How it was run: (§1)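 HepG2-xenografted nude mice were dosed every day for 15 days. Serum ALT, AST, creatinine and blood urea nitrogen were measured and compared with the control.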

[5] = Renal toxicity in Balb/c nude mouse xenografted with human HepG2 cells assessed as increase in serum creatinine levels at 0.2 mg/kg, ip administered once daily for 15 days; format: organism-based; conditions: in vivo, 360 h; how it was run: as §1
[6] = Renal toxicity in Balb/c nude mouse xenografted with human HepG2 cells assessed as glomerular capillary loop lesions at 0.2 mg/kg, ip administered once daily for 15 days by hematoxylin and eosin staining based microscopic analysis; format: organism-based; conditions: in vivo, 360 h
How it was run: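 After 15 days of daily dosing, kidneys from xenografted nude mice were sectioned, H&E stained and examined at ×200 for glomerular capillary loop lesions, alongside control sections.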

[7] = Hepatotoxicity in Balb/c nude mouse xenografted with human HepG2 cells assessed as pathological abnormalities at 0.2 mg/kg, ip administered once daily for 15 days by hematoxylin and eosin staining based microscopic analysis; format: toxicity, organism-based; conditions: in vivo, 360 h
[8] = Toxicity in Balb/c nude mouse at 0.2 mg/kg, ip; format: organism-based; conditions: in vivo
[9] = Hepatotoxicity in Balb/c nude mouse xenografted with human HepG2 cells assessed as effect on serum AST levels at 0.2 mg/kg, ip administered once daily for 15 days; format: toxicity, organism-based; conditions: in vivo, 360 h; how it was run: as §1
[10] = Toxicity in Balb/c nude mouse xenografted with human HepG2 cells assessed as change in body weight at 0.2 mg/kg, ip administered once daily for 15 days measured during compound dosing; format: organism-based; conditions: in vivo, 360 h
How it was run: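 Xenografted nude mice (8/group) received ip doses once daily for two weeks, starting one week after HepG2 inoculation. Body weight was recorded throughout the treatment period.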

[11] = Renal toxicity in Balb/c nude mouse xenografted with human HepG2 cells assessed as increase in serum BUN levels at 0.2 mg/kg, ip administered once daily for 15 days; format: organism-based; conditions: in vivo, 360 h; how it was run: as §1
[12] = Ratio of AUC in KM mouse liver to plasma at 1 mg/kg, ip administered as single dose; format: ADME, organism-based; conditions: other tissue
How it was run: (§2)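 Mice received a single ip dose at 1.0 mg/kg. Levels were measured in plasma, liver and kidney with a validated analytical method, and plasma was sampled over time to 2 h and beyond. Derived values were absorption, distribution and terminal half-lives, tmax, Cmax and AUC tissue/plasma ratios.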

HepG2 [13] = experiment: Cytotoxicity against human HepG2 cells after 48 hrs in presence of NQO1 inhibitor dicoumarol by XTT assay; format: functional, cell-based
[14] = target: T2, NAD(P)H dehydrogenase [quinone] 1 (Homo sapiens, UniProt P15559); experiment: Prodrug activation in human HepG2 cell lysates assessed as NQO1-mediated triptolide formation at 10 uM after 60 mins in presence of NADPH and NQO1 inhibitor dicoumarol by HPLC analysis; format: subcellular, Lysate; conditions: hepg2, 1 h
[15] = Toxicity in Balb/c nude mouse xenografted with human HepG2 cells assessed as change in body weight at 0.3 to 1 mg/kg, ip administered once daily for 15 days measured during compound dosing; format: organism-based; conditions: in vivo, 360 h
How it was run: (§3)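 HepG2 xenograft in nude mice. Dosing began one week after cell inoculation, ip once daily for two weeks. Tumor volume was followed during treatment, tumor weight taken at the end, and body weight monitored throughout. n = 8 mice/group; Student's t test against control.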

[16] = Terminal half life in KM mouse at 1 mg/kg, ip administered as single dose; format: ADME, organism-based; conditions: in vivo, read-out: beta t1/2; how it was run: as §2
[17] = Distribution half life in KM mouse at 1 mg/kg, ip administered as single dose; format: ADME, organism-based; conditions: in vivo, read-out: alphat1/2; how it was run: as §2
[18] = Hepatotoxicity in Balb/c nude mouse xenografted with human HepG2 cells assessed as effect on serum ALT levels at 0.3 to 1 mg/kg, ip administered once daily for 15 days; format: toxicity, organism-based; conditions: in vivo, 360 h
How it was run: (§4)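 Nude mice were dosed ip every day for 15 days at 0.2 mg/kg (reference), 0.3 mg/kg or 1.0 mg/kg. Serum ALT, AST, creatinine and BUN were measured. Kidney sections were H&E stained and examined at X200. Comparisons were made against control.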

Keratinocyte = experiment: Cytotoxicity against human keratinocytes after 48 hrs by XTT assay; format: cell-based
[19] = target: NQO1 (NAD(P)H dehydrogenase [quinone] 1) (Homo sapiens, UniProt P15559); experiment: Half life in human HepG2 cell lysates assessed as NQO1-mediated compound degradation at 10 uM in presence of NADPH by HPLC analysis; format: ADME, subcellular, Lysate
[20] = target: T2, NAD(P)H dehydrogenase [quinone] 1; experiment: Prodrug activation in human HepG2 cell lysates assessed as NQO1-mediated CX-21 formation at 10 uM up to 60 mins in presence of NADPH by HPLC analysis; format: subcellular, Lysate; conditions: hepg2, 1 h
[21] = Time at which plasma concentration stays above in vitro IC50 for antiproliferative activity against human HepG2 cells in KM mouse at 1 mg/kg, ip administered as single dose; format: organism-based; conditions: in vivo; how it was run: as §2
[22] = Hepatotoxicity in Balb/c nude mouse xenografted with human HepG2 cells assessed as effect on serum AST levels at 0.3 to 1 mg/kg, ip administered once daily for 15 days; format: toxicity, organism-based; conditions: in vivo, 360 h; how it was run: as §4
A549 = experiment: Cytotoxicity against human A549 cells after 48 hrs by XTT assay; format: functional, cell-based; conditions: A549, 48 h
[23] = Ratio of AUC in KM mouse kidney to plasma at 1 mg/kg, ip administered as single dose; format: ADME, organism-based; conditions: other tissue; how it was run: as §2
[24] = Tmax in KM mouse at 1 mg/kg, ip administered as single dose; format: ADME, organism-based; conditions: in vivo; how it was run: as §2
carboxyl ester hydrolase = experiment: Half life in human plasma assessed as carboxyl ester hydrolase-mediated compound degradation at 10 uM by UV-HPLC analysis; format: ADME, cell-free
How it was run: (§5)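 Compound was incubated for 1 h in vitro in human plasma or human liver microsomes, and half-life was determined from its disappearance.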

[25] = target: T2, NAD(P)H dehydrogenase [quinone] 1; experiment: Prodrug activation in human HepG2 cell lysates assessed as NQO1-mediated CX-21 formation at 10 uM after 60 mins in presence of NADPH and NQO1 inhibitor dicoumarol by HPLC analysis; format: subcellular, Lysate; conditions: hepg2, 1 h
CYP450 = CYP450 (Homo sapiens, UniProt P04798+P05177+P05181+P08684+P10632+P10635+P11509+P11712+P13584+P20813+P20815+P20853+P24462+P24903+P33260+P33261+P51589+P78329+P98187+Q02928+Q08477+Q16678+Q16696+Q5TCH4+Q6VVX0+Q7Z449+Q8TAV3+Q96SQ9+Q9HB55); experiment: Half life in human liver microsomes assessed as CYP450-mediated compound degradation at 10 uM by UV-HPLC analysis; format: ADME; how it was run: as §5
[26] = Cytotoxicity against human skin fibroblasts after 48 hrs by XTT assay
[27] = Plasma concentration in KM mouse at 1 mg/kg, ip administered as single dose at 2 hrs post dose; format: ADME, organism-based; how it was run: as §2
[28] = Therapeutic index, ratio of IC50 for primary hepatocytes (unknown origin) to IC50 for human HepG2 cells; format: toxicity; conditions: primary hepatocytes (unknown origin) versus HepG2 cells, read-out: Ratio IC50
HepG2 [29] = experiment: Antitumor activity against human HepG2 cells xenografted in Balb/c nude mouse assessed as reduction in tumor growth at 0.3 to 1 mg/kg, ip administered once daily for 15 days; format: functional, organism-based; how it was run: as §3
[30] = target: T2, NAD(P)H dehydrogenase [quinone] 1; experiment: Prodrug activation in human HepG2 cell lysates assessed as NQO1-mediated triptolide formation at 10 uM up to 60 mins in presence of NADPH by HPLC analysis; format: subcellular, Lysate; conditions: hepg2, 1 h
[31] = Cmax in KM mouse at 1 mg/kg, ip administered as single dose; format: ADME, organism-based; parameters: dose 1 mg/kg, route intraperitoneal; conditions: in vivo; how it was run: as §2
[32] = Plasma concentration in KM mouse at 1 mg/kg, ip administered as single dose after 2 hrs; format: ADME, organism-based; conditions: in vivo, BLD = below limit of detection; how it was run: as §2
HeLa = experiment: Cytotoxicity against human HeLa cells after 48 hrs by XTT assay; format: functional, cell-based
[33] = Toxicity in Balb/c nude mouse at 1 mg/kg, ip; format: organism-based; conditions: in vivo
How it was run: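 In a preliminary experiment, nude mice were given a single ip dose of 1.0 mg/kg and observed for toxic symptoms.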

[34] = Hepatotoxicity in Balb/c nude mouse xenografted with human HepG2 cells assessed as pathological abnormalities at 0.3 to 1 mg/kg, ip administered once daily for 15 days by hematoxylin and eosin staining based microscopic analysis; format: toxicity, organism-based; conditions: in vivo, 360 h
HepG2 [35] = experiment: Cytotoxicity against human HepG2 cells up to 20 uM after 48 hrs by XTT assay; format: functional, cell-based

T2 sequence (P15559 whole entry): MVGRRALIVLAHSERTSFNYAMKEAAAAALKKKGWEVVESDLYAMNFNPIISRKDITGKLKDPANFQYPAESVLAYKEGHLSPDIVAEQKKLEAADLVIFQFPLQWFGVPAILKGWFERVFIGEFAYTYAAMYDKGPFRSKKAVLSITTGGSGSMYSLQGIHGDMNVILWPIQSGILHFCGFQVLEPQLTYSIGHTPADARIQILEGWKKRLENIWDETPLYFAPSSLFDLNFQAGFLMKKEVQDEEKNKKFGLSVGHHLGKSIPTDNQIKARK
NQO1 (NAD(P)H dehydrogenase [quinone] 1), sequence (P15559 whole entry): as above

CC(C)[C@]12O[C@H]1[C@@H]1O[C@]13[C@]1(O[C@H]1C[C@H]1C4=C(CC[C@@]13C)C(=O)OC4)[C@@H]2O [TRIPTOLIDE]
inhibition (INH) [1]: Active
IC50 (HepG2 [2]): 43.3 nM
IC50 (Hepatocyte): 37.7 nM
Activity (HepG2 [3]): Active
Activity [4]: Non-Toxic
Activity [5]: Toxic
Activity [6]: Toxic
Activity [7]: Non-Toxic
Activity [8]: Non-Toxic
Activity [9]: Non-Toxic
Activity [10]: Non-Toxic
Activity [11]: Toxic

CC1=C(C)C(=O)C(C(C)(C)CC(=O)O[C@@H]2[C@@]3(C(C)C)O[C@H]3[C@@H]3O[C@]34[C@]23O[C@H]3C[C@H]2C3=C(CC[C@@]24C)C(=O)OC3)=C(C)C1=O
Ratio [12]: < 5%
inhibition (INH) [1]: Not Active
IC50 (HepG2 [2]): 54.3 nM
Activity (HepG2 [13]): inactive
IC50 (Hepatocyte): 540 nM
Drug metabolism [14]: Metabolite_Notdetected
Activity [15]: Non-Toxic
half-life [16]: 154 min
half-life [17]: 15.1 min
Activity [18]: Non-Toxic
IC50 (Keratinocyte): > 1000 nM
half-life at 10 µM [19]: 7.27 min
Drug metabolism [20]: Metabolite_Detected
Time [21]: 40 min
Activity [22]: Non-Toxic
IC50 (A549): 59.4 nM
Ratio [23]: < 5%
Tmax [24]: 3 min
half-life at 10 µM (carboxyl ester hydrolase): > 60 min
Drug metabolism [25]: Metabolite_Notdetected
half-life at 10 µM (CYP450): > 60 min
IC50 [26]: > 1000 nM
concentration at 2 h [27]: 1.38 ng/mL
selectivity ratio [28]: 9.89
Activity (HepG2 [29]): Active
Drug metabolism [30]: Metabolite_Detected
Cmax [31]: 243 ng/mL
Cp [32]: Bld
IC50 (HeLa): 38.2 nM
Activity [33]: Non-Toxic
Activity [34]: Non-Toxic

O=c1oc2ccccc2c(O)c1Cc1c(O)c2ccccc2oc1=O
Activity (HepG2 [35]): inactive

From ChEMBL document CHEMBL4382274, “NQO1-Selective Activated Prodrug of Triptolide: Synthesis and Antihepatocellular Carcinoma Activity Evaluation” (ACS Med Chem Lett, 2018)
